According to ChEMBL document CHEMBL2429739, “Double-targeting using a TrkC ligand conjugated to dipyrrometheneboron difluoride (BODIPY) based photodynamic therapy (PDT) agent” (J Med Chem, 2013):
Activity calls are given as the source filed them. The calls are words filed in the database; no cut-off is given here.

Assays:
[1] = test system: NIH3T3; experiment: Cytotoxicity against mouse NIH/3T3 cells expressing TrkC assessed as cell viability incubated for 2 hrs followed by 7.3 J/cm'2 halogen light irradiation measured after 24 hrs by MTT assay; assay type: functional, cell-based; settings: for IC50: NIH3T3, light or radiation study
Procedure, shortened: (§1)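 Cells seeded overnight at about 10,000/well (NIH3T3-TrkC) or 7000/well (NIH3T3-WT, SY5Y). Agent applied at 0.02–2 μM final in protein-free PFHM-II medium (<0.001% DMSO) for 2 h. Cells washed and given fresh medium, then irradiated with >480 nm halogen light at 12.2 mW/cm2 (7.3 J/cm2, 10 min). After 24 h, MTT added for 3.5 h; OD read at 570 nm. % dead = 100 − (OD treated/OD control)×100; three runs.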

[2] = test system: NIH3T3; experiment: Cellular uptake in mouse NIH/3T3 cells expressing TrkC at 0.5 uM after 2 hrs by confocal microscopy; assay type: ADME, cell-based; settings: nih3t3, 2 h
Procedure, shortened: (§2)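 TrkC-transfected or wild-type NIH3T3 cells exposed to agent at 0.5 μM in supernatant for 2 h. Cells washed three times with PBS, then imaged live by confocal microscopy. Intracellular fluorescence intensity was quantified over 100 cells.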

[3] = test system: NIH3T3; experiment: Cytotoxicity against mouse NIH/3T3 cells expressing TrkC assessed as cell viability incubated for 2 hrs followed by 7.3 J/cm'2 halogen light irradiation measured after 24 hrs by MTT assay in presence of 20 uM of IY-IY; assay type: functional, cell-based
Procedure, shortened: (§3)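 NIH3T3-TrkC cells treated for 2 h with agent (0.02–2 μM) together with a constant 20 μM IY-IY or 3.5 nM NT-3 competitor. Cells washed, then irradiated at >480 nm, 12.2 mW/cm2, 7.3 J/cm2. After 24 h, viability read by MTT (OD 570 nm) and expressed as % dead cells; three runs.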

[4] = Cellular uptake in lysosome of mouse NIH/3T3 cells expressing TrkC at 1 uM after 12 hrs by confocal microscopy; assay type: ADME, cell-based; settings: nih3t3, 12 h
Procedure, shortened: (§4)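 NIH3T3-TrkC cells (grown in DMEM/F12 with G418 and 10% newborn calf serum) incubated with agent at 1 μM for 12 h at 37 °C, then PBS-washed. Co-stained with LysoTracker Red 500 nM for 30 min at 37 °C, or with MitoTracker Deep Red / ER-Tracker Blue-White at 100 nm for 15 min. Washed again, then live cells imaged by multiphoton confocal Z-stacks in 0.5 μm steps.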

[5] = test system: Mus musculus; experiment: Toxicity in mouse under dark condition at 100 mg/kg after 12 days; assay type: organism-based; set-up: dose 100 mg/kg; settings: in vivo, 288 h
[6] = test system: NIH3T3; experiment: Cytotoxicity against wild type mouse NIH/3T3 cells assessed as cell viability after 2 hrs followed by 7.3 J/cm'2 halogen light irradiation measured after 24 hrs by MTT assay; assay type: cell-based; settings: nih3t3, 24 h; procedure, shortened: as §1
[7] = test system: NIH3T3; experiment: Cytotoxicity against mouse NIH/3T3 cells expressing TrkC assessed as cell viability incubated for 2 hrs followed by 7.3 J/cm'2 halogen light irradiation measured after 24 hrs by MTT assay in presence of 3.5 nM of NT3; assay type: functional, cell-based; procedure, shortened: as §3
[8] = test system: NIH3T3; experiment: Cellular uptake in wild type mouse NIH/3T3 cells at 0.5 uM after 2 hrs by confocal microscopy; assay type: ADME, cell-based; settings: nih3t3, 2 h; procedure, shortened: as §2
[9] = Cellular uptake in mitochondria of mouse NIH/3T3 cells expressing TrkC at 1 uM after 12 hrs by confocal microscopy; assay type: ADME; settings: nih3t3, 12 h; procedure, shortened: as §4
[10] = test system: NIH3T3; experiment: Dark cytotoxicity against mouse NIH/3T3 cells expressing TrkC assessed as cell viability by MTT assay; assay type: cell-based
Procedure, shortened: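 NIH3T3-TrkC cells given the same 2 h agent treatment and wash as in the light assay, but kept without illumination. Viability measured by MTT; three runs.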

[11] = Cytotoxicity against human SH-SY5Y cells expressing TrkC assessed as cell viability after 2 hrs followed by 7.3 J/cm'2 halogen light irradiation measured after 24 hrs by MTT assay; assay type: functional, cell-based; settings: light or radiation study; procedure, shortened: as §1
[12] = Cellular uptake in endoplasmic reticulum of mouse NIH/3T3 cells expressing TrkC at 1 uM after 12 hrs by confocal microscopy; assay type: ADME, cell-based; settings: nih3t3, 12 h; procedure, shortened: as §4

**Q.** For `CC[C@H](C)[C@@H](C(=O)N1CCN(c2nc(NCCOCCOCCOCc3cn(CCCC4=C5C(C)=C(I)C(C)=[N+]5[B-](F)(F)n5c(C)c(I)c(C)c54)nn3)nc(N3CCN(C(=O)[C@H]([C@@H](C)CC)n4cc([C@@H](N)Cc5ccc(O)cc5)nn4)CC3)n2)CC1)n1cc([C@@H](N)Cc2ccc(O)cc2)nn1`, which IC50 [1] is on record?
**A.** The IC50 was > 2000 nM.

**Q.** What about the Drug uptake [2] of the same compound?
**A.** The Drug uptake was “Not Active”.

**Q.** Which results are given for `CC[C@H](C)[C@H](N)c1cn([C@@H](Cc2ccc(O)cc2)C(=O)N2CCN(c3nc(NCCOCCOCCOCc4cn(CCCC5=C6C(C)=C(I)C(C)=[N+]6[B-](F)(F)n6c(C)c(I)c(C)c65)nn4)nc(N4CCN(C(=O)[C@H](Cc5ccc(O)cc5)n5cc([C@@H](N)[C@@H](C)CC)nn5)CC4)n3)CC2)nn1`?
**A.** Activity [3]: Active; Drug uptake [4]: Active; Activity [1]: Dose-dependent effect; IC50 [1]: 350 nM; Activity [5]: Non-toxic; Activity [6]: Active; Activity [7]: Active; Drug uptake [8]: Not Active; Drug uptake [9]: Not Active; Drug uptake [2]: Active; Activity [10]: Non-toxic; IC50 [11]: 150 nM; Drug uptake [12]: Not Active
